The results in this text go back to ChEMBL document CHEMBL3271939, “Studies of antitumor agents. 1. Resolution of racemic 1-(tetrahydro-2-furanyl)-k-fluorouracil into the R and S isomers and examination of the biological activities of the isomers” (J Med Chem, 1977).

Values after ≈ are worked out from the molar mass of the structure shown.

One data set concerns Micrococcus flavus. The experiment in a line: Antibacterial activity against Micrococcus flavus ATCC 10240 assessed as growth inhibition after 24 hrs by plate dilution method. The format is functional. Conditions: ATCC 10240, 24 h. The method in brief:
(§1)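 MIC determined by standard plate dilution in defined medium […], plates incubated 37 °C for 24 h.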

For a further data set, the system named is Brevundimonas diminuta. As to the kind of experiment: Antibacterial activity against Pseudomonas diminuta IAM 1513 assessed as growth inhibition after 24 hrs by plate dilution method. The format is functional. As to conditions: IAM 1513, 24 h. The method in brief:
as §1

In another data set the test system is Bacillus subtilis. As to the kind of experiment: Antibacterial activity against Bacillus subtilis ATCC 6633 assessed as growth inhibition after 24 hrs by plate dilution method. As to conditions: ATCC 6633, 24 h. Format: functional. The method in brief: as §1
In another data set the test system is Klebsiella pneumoniae. As to the kind of experiment: Antibacterial activity against Klebsiella pneumoniae ATCC 10031 assessed as growth inhibition after 24 hrs by plate dilution method. Format: functional. Conditions: ATCC 10031, 24 h. The gist of the method:
as §1

A further data set concerns Staphylococcus aureus. The experiment in a line: Antibacterial activity against Staphylococcus aureus ATCC 6538P assessed as growth inhibition after 24 hrs by plate dilution method. The format is functional. The method in brief: as §1
For another data set, the system named is Micrococcus luteus. As to the kind of experiment: Antibacterial activity against Sarcina lutea ATCC 9341 assessed as growth inhibition after 24 hrs by plate dilution method. The format is functional. Conditions: ATCC 9341, 24 h. The method in brief: as §1
The test system of a further data set is Proteus vulgaris. The experiment in a line: Antibacterial activity against Proteus vulgaris IFO 3045 assessed as growth inhibition after 24 hrs by plate dilution method. Format: functional. As to conditions: IFO 3045, 24 h. The gist of the method:
as §1

In another data set the test system is Escherichia coli. As to the kind of experiment: Antibacterial activity against Escherichia coli NIHJ assessed as growth inhibition after 24 hrs by plate dilution method. The format is functional. The gist of the method: as §1
A short description of data set [1]: Drug metabolism in mouse liver microsomes assessed as fluorouracil release by measuring antibacterial activity against Staphylococcus aureus 209P at 200 ug after 4 hrs by thin layer cup method. The format is ADME. The method in brief:
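Mouse liver microsome fraction suspended in 10 mM phosphate buffer pH 7.4 with 1.15% KCl (equivalent to 25% homogenate); 0.8 mL suspension plus 200 µg isomer in 1 mL, no NADPH, 37 °C for 4 h. Unchanged substrate removed by CHCl3 extraction; released FU in neutralized aqueous layer quantified by antibacterial activity against S. aureus 209P, thin-layer-cup method.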
For orientation: Liver microsomes are vesicles of endoplasmic reticulum, rich in cytochrome P450 enzymes.

Data set [2] concerns YOSHIDA. As to the kind of experiment: Antitumor activity against rat Yoshida cells allografted in Donryu rat assessed as inhibition of tumor growth at 90 mg/kg, ip administered daily for 7 days starting 24 hrs after tumor inoculation measured on 10th day post-tumor inoculation. Conditions: route intraperitoneal, read-out: TGI. The format is functional. The method in brief: (§2)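 Male Donryu rats (120 ± 5 g) inoculated s.c. in inguinal region with 5×10^6 AH-130 carcinoma or Yoshida sarcoma cells per rat; drug 90 mg/kg i.p. daily for 7 days starting 24 h later; six animals per group. Body weight and tumor weight measured on day 10 after inoculation; tumor weight compared with untreated control group to give % inhibition.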

The test system of data set [3] is YOSHIDA. As to the kind of experiment: Antitumor activity against rat Yoshida cells allografted in Donryu rat assessed as tumor weight at 90 mg/kg, ip administered daily for 7 days starting 24 hrs after tumor inoculation measured on 10th day post-tumor inoculation (reference value: 3.65 +/- 0.60 gms). Conditions: route intraperitoneal. The format is functional. The method in brief: as §2

The nature of data set [4]: Antitumor activity against rat AH-130 cells allografted in Donryu rat assessed as tumor weight at 90 mg/kg, ip administered daily for 7 days starting 24 hrs after tumor inoculation measured on 10th day post-tumor inoculation (reference value: 4.73 +/- 1.19 gms). Conditions: route intraperitoneal. The format is functional. The gist of the method: as §2
The nature of data set [5]: Antitumor activity against rat AH-130 cells allografted in Donryu rat assessed as inhibition of tumor growth at 90 mg/kg, ip administered daily for 7 days starting 24 hrs after tumor inoculation measured on 10th day post-tumor inoculation. Format: functional. Conditions: route intraperitoneal, read-out: TGI. The gist of the method: as §2
Data set [6] in a line: Drug metabolism in mouse liver microsomes assessed as fluorouracil release by measuring antibacterial activity against Staphylococcus aureus 209P at 200 ug after 4 hrs by thin layer cup method in presence of NADPH. The format is ADME. The method in brief:
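Mouse liver microsomes in 10 mM phosphate buffer pH 7.4, 1.15% KCl (25% homogenate equivalent); 0.8 mL suspension, 0.1 mL of 50 mM NADPH stock, 200 µg isomer, made to 1 mL; 37 °C, 4 h. After CHCl3 extraction of unchanged substrate, FU in neutralized aqueous phase bioassayed against S. aureus 209P by thin-layer-cup method.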

For data set [7], the system named is Rattus norvegicus. As to the kind of experiment: Toxicity in Donryu rat allografted with rat AH-130 cells assessed as body weight at 90 mg/kg, ip administered daily for 7 days starting 24 hrs after tumor inoculation measured on 10th day post-tumor inoculation (reference value: 64.1 gms). The format is organism-based. Set-up: dose 90 mg/kg, route intraperitoneal. Conditions: in vivo. The method in brief:
as §2

Data set [8] concerns Rattus norvegicus. As to the kind of experiment: Toxicity in Donryu rat allografted with rat Yoshida cells assessed as body weight at 90 mg/kg, ip administered daily for 7 days starting 24 hrs after tumor inoculation measured on 10th day post-tumor inoculation (reference value: 53 gms). The format is organism-based. Also noted: dose 90 mg/kg, route intraperitoneal. Conditions: in vivo. The method in brief:
as §2

In general, MIC refers to the lowest concentration that inhibits growth of the organism. For the compound `O=c1[nH]cc(F)c(=O)[nH]1` [FLUOROURACIL], the minimum inhibitory concentration (MIC) is 0.00425 µM (≈ 0.000553 µg/mL) in the data set with Micrococcus flavus; greater than 1000 µM in the data set on Brevundimonas diminuta; 4.62 µM (≈ 0.601 µg/mL) in the data set on Bacillus subtilis; 601 µM (≈ 78.2 µg/mL) in the data set on Klebsiella pneumoniae; 0.0723 µM (≈ 0.0094 µg/mL) in the data set on Staphylococcus aureus; 0.0723 µM (≈ 0.0094 µg/mL) in the data set with Micrococcus luteus. For the same compound, the MIC in the data set on Proteus vulgaris was 18.5 µM (≈ 2.41 µg/mL); in the data set with Escherichia coli it was 18.6 µM (≈ 2.42 µg/mL).

Consider `O=c1[nH]c(=O)n([C@@H]2CCCO2)cc1F`, for which the Drug metabolism in data set [1] came out at 0.72 µg/mL; in data set [6], 13.16 µg/mL. Further, the inhibition in vivo at 90 mg/kg in the data set with YOSHIDA [2] is 40.6%; in data set [5] it was 71.9%. The Activity amounted to 2.17 g with YOSHIDA [3], 1.33 g in data set [4], 33 g in the data set with Rattus norvegicus [7] and 39.3 g with Rattus norvegicus [8]. Further, the MIC in the data set with Micrococcus flavus was 375 µM (≈ 75.1 µg/mL); in the data set with Brevundimonas diminuta it was greater than 1000 µM; in the data set with Bacillus subtilis, greater than 1000 µM; in the data set with Klebsiella pneumoniae, greater than 1000 µM; with Staphylococcus aureus it was 12 µM (≈ 2.4 µg/mL); in the data set on Micrococcus luteus, 12 µM (≈ 2.4 µg/mL). The minimal inhibitory concentration (MIC) with Proteus vulgaris and in the data set on Escherichia coli was greater than 1000 µM throughout.

With `O=c1[nH]c(=O)n(C2CCCO2)cc1F` (racemic) [TEGAFUR], the inhibition in vivo at 90 mg/kg in the data set with YOSHIDA [2] stood at 38.9%; in [5], 51.4%. Further, the Activity amounted to 2.23 g with YOSHIDA [3], 2.3 g in data set [4], 33 g in the data set with Rattus norvegicus [7] and 33.2 g in the data set on Rattus norvegicus [8]. Further, the MIC is 750 µM (≈ 150 µg/mL) in the data set with Micrococcus flavus; greater than 1000 µM in the data set on Brevundimonas diminuta; 780 µM (≈ 156 µg/mL) in the data set with Bacillus subtilis; greater than 1000 µM in the data set with Klebsiella pneumoniae; 12 µM (≈ 2.4 µg/mL) in the data set with Staphylococcus aureus; 12 µM (≈ 2.4 µg/mL) with Micrococcus luteus. Also, the minimal inhibitory concentration (MIC) in the data set with Proteus vulgaris and in the data set on Escherichia coli was greater than 1000 µM each time.

As for `O=c1[nH]c(=O)n([C@H]2CCCO2)cc1F`, the Drug metabolism in data set [1] is 0.51 µg/mL; in [6], 10.32 µg/mL. Also, the inhibition in vivo at 90 mg/kg amounted to 33.7% in the data set on YOSHIDA [2] and 61.5% in data set [5]. The Activity in the data set on YOSHIDA [3] was 2.42 g; in data set [4] it was 1.82 g; in the data set with Rattus norvegicus [7], 40.2 g; in the data set with Rattus norvegicus [8], 42 g. Also, the MIC in the data set on Micrococcus flavus was 750 µM (≈ 150 µg/mL); in the data set with Brevundimonas diminuta it was greater than 1000 µM; with Bacillus subtilis, 780 µM (≈ 156 µg/mL); in the data set on Klebsiella pneumoniae, greater than 1000 µM; in the data set on Staphylococcus aureus, 12 µM (≈ 2.4 µg/mL); in the data set on Micrococcus luteus, 6 µM (≈ 1.2 µg/mL). The minimal inhibitory concentration (MIC) with Proteus vulgaris and in the data set with Escherichia coli was greater than 1000 µM throughout.
